Measurements taken from paper PMC7134359 (Nature, 2020).
“And” between values parts separate entries of the source, which are not always exact repeats. Identical values can stand only once. Like-named read-outs stand apart in the source and are kept apart here. Values belong to the molecule of their own block, whether it stands above or below them.

How the values were obtained:
[1] = target: hMT1 (Homo sapiens, UniProt P48039); assay: GloSensor cAMP assay; format: cell-based; conditions: for hMT1 Schild slope: Schild analysis, antagonism of melatonin, cAMP
hMT1, sequence (P48039 whole entry): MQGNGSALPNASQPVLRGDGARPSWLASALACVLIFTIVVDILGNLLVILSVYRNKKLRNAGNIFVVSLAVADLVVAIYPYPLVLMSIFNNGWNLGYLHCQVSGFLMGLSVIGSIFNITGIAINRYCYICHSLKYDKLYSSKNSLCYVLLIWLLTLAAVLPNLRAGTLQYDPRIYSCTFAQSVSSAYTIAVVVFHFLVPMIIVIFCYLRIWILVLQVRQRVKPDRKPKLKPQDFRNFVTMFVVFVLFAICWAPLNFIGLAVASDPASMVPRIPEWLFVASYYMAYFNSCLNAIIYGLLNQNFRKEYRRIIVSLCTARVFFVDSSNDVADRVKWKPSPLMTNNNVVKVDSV

[2] = target: T1, hMT2 (Homo sapiens, UniProt P49286); assay: cell-based; format: cell-based; conditions: for hMT2 Schild slope: Schild analysis, antagonism of melatonin
T1 sequence (P49286 1-362): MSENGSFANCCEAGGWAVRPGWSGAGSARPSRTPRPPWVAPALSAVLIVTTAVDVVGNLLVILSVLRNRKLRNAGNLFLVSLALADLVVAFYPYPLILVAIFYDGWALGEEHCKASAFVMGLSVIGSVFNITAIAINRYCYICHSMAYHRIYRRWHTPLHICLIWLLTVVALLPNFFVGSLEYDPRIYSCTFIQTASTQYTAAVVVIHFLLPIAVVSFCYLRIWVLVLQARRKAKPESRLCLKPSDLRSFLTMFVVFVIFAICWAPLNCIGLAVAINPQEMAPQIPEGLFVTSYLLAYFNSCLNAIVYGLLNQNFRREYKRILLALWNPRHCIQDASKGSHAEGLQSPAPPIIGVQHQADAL

[3] = Plasma pharmacokinetics and brain distribution; format: in vivo; conditions: male, C57BL/6, mouse, iv, 2 mg/kg; for Kp at 30 min: brain and plasma; for AUC / Cmax / Vd / clearance / half-life: plasma
Summary of the method: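 Male C57BL/6 mice (nine) got a single 2 mg/kg IV dose in 5% N-methyl pyrrolidone, 5% Solutol HS-15, 90% saline. Retro-orbital blood (~60 μL, three mice per time point, light isoflurane) was taken at 0.08–24 hr and plasma stored at -70°C. Brains were collected at 0.5, 4 and 24 hr and homogenized in ice-cold PBS pH 7.4 at three times brain weight.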

[4] = tested on: C3H/HeN mice (WT, MT1KO, MT2KO); assay: Re-entrainment; format: in vivo, mouse
[5] = target: T2, mMT1 (Mus musculus, UniProt Q61184); assay: 2-[125I]-iodomelatonin competition binding, CHO cell membranes; conditions: read-out: KD mMT1
T2 sequence (Q61184 whole entry): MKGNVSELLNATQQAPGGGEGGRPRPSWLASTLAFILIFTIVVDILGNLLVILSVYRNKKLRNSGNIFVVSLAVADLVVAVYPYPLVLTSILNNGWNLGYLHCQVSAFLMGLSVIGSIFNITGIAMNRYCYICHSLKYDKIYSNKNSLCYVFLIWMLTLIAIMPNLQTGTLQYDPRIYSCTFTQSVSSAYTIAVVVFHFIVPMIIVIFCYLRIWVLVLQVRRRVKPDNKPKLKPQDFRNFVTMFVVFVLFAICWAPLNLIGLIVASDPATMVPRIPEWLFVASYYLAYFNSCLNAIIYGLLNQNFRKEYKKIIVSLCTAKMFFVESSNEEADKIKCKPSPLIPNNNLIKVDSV

[6] = target: T2, mMT1; assay: GloSensor cAMP assay; format: cell-based; conditions: for Emax: HEK293, read-out: mMT1 Emax
Summary of the method: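 HEK293T cells in DMEM with 10% dialyzed FBS were co-transfected with a mouse MT1 or MT2 (de-Tango-ized) construct plus GloSensor DNA (8 μg each). Next day, cells were seeded at 20,000/well in DMEM with 1% dialyzed FBS for 24 h, then switched to HBSS, 20 mM HEPES pH 7.4, 0.1% BSA. Inhibition of isoproterenol-stimulated cAMP was read by luminescence.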

[7] = tested on: C3H/HeN mice (WT, MT1KO, MT2KO); conditions: cited from earlier work
[8] = tested on: C3H/HeN mice (WT, MT1KO, MT2KO); assay: Phase shift of circadian running wheel activity onset in constant dark; format: in vivo; conditions: CT 10; 0.9 μg/mouse (about 0.03 mg/Kg)
[9] = hMT1 pEC50, inhibition of isoproterenol-stimulated cAMP, HEK cells, agonist
[10] = hMT2 pEC50, inhibition of isoproterenol-stimulated cAMP, HEK cells, agonist
[11] = MT2 activity, none detectable up to, cAMP assay
[12] = hMT1 pEC50 (Inverse), inverse agonist, isoproterenol-stimulated cAMP, HEK cells
[13] = pEC50 MT1 (IA), inverse agonist, as summarised in PK table
[14] = hMT2 pEC50 (Inverse), inverse agonist, isoproterenol-stimulated cAMP, HEK cells

Structure (SMILES): COc1ccc(Br)c(CNc2cccnc2)c1 [ZINC128734226]
- EC50 [1, 9]: 158 nM
- EC50 [2, 10]: 6.31 nM
- Kp at 30 min [3]: 1.58
- AUC [3]: 282 ng·h/mL
- Cmax [3]: 1920 ng/mL
- Vd [3]: 1.11 L/kg
- clearance [3]: 118 mL/min/kg
- half-life [3]: 17.4 min

Structure (SMILES): CC(=O)NCCc1c(Cc2ccccc2)[nH]c2ccccc12 [luzindole]
- effect on re-entrainment ([4]; 300 μg/mouse): decelerates re-entrainment

Structure (SMILES): COc1ccc2[nH]c(I)c(CCNC(C)=O)c2c1 [2-[^125I]-iodomelatonin, 2-[^125I]-Iodomelatonin]
- Kd ([5]; GTP buffer): 0.201 nM
- Kd ([5]; control buffer): 0.087 nM

Structure (SMILES): COc1ccc(CN(C(=O)c2ccccc2F)c2ccncc2)cc1 [ZINC151192780]
- selectivity for MT2 over MT1 ([2]; cAMP): 89 fold

Structure (SMILES): Cc1nc(-c2cccc(NCc3ccccc3Cl)c2)n[nH]1 [ZINC37781618]
- EC50 ([1]; hMT1 pEC50 (inactive analog), tested at concentrations up to 30μM): > 31600 nM
- EC50 ([2]; hMT2 pEC50 (inactive analog), tested at concentrations up to 30μM): > 31600 nM

Structure (SMILES): COc1ccc2[nH]cc(CCNC(C)=O)c2c1 [melatonin]
- effect on re-entrainment ([4]; 30 μg/mouse): accelerates re-entrainment
- ED50 (phase advance) [7]: 0.72 μg/mouse

The next lines start with results.

- EC50 [2, 11]: > 30000 nM
Structure (SMILES): COc1ccc(CN(C)C(=O)c2cccc(OC(F)F)c2)cc1O [ZINC353044322]

- Kb [1]: 12.6 nM
- Emax ([1]; HEK293, read-out: hMT1 % Emax (Inverse)): 47%
- Emax ([1]; HEK293, read-out: hMT1 Emax): -47 ± 12%
- hMT1 Schild slope [1]: 0.80 ± 0.04
- EC50 [1, 12]: 20.9 nM
- EC50 [1, 13]: 20 nM
- Kb [2]: 200 nM
- Emax ([2]; HEK293, read-out: hMT2 % Emax (Inverse)): 153%
- Emax ([2]; HEK293, read-out: hMT2 Emax): -153 ± 14%
- hMT2 Schild slope ([2]; cAMP): 1.0 ± 0.1
- EC50 [2, 14]: 661 nM
- EC50 ([2]; pEC50 MT2 (IA), inverse agonist, as summarised in PK table): 631 nM
- EC50 [6]: 100 nM
- Emax [6]: -49 ± 3%
- Kp at 30 min [3]: 1.43
- AUC [3]: 564 ng·h/mL
- Cmax [3]: 1300 ng/mL
- Vd [3]: 1.38 L/kg
- clearance [3]: 58.5 mL/min/kg
- half-life [3]: 19.2 min
Structure (SMILES): CC(C)c1ccc(CNc2cccc(-c3nnc[nH]3)c2)cc1 [ZINC157673384]

- EC50 [1, 9]: > 10000 nM
Structure (SMILES): COc1ccc(CN(C(=O)c2scc(C)c2Cl)c2ccncc2)cc1 [ZINC485552623]

- EC50 [2, 11]: > 30000 nM
Structure (SMILES): COc1cccc2c1CCN(C(=O)c1ccc(F)nc1)C2 [ZINC182731037]

- EC50 [1, 9]: > 10000 nM
Structure (SMILES): Cc1cc(=O)n2ccn(CCc3ccc4c(c3)OC(F)(F)O4)c2n1 [ZINC664088238]

- Emax ([1]; HEK293, read-out: hMT1 % Emax): 86%
- EC50 [1, 9]: 398 nM
- Emax ([2]; HEK293, read-out: hMT2 % Emax): 58%
- EC50 [2, 10]: 355 nM
Structure (SMILES): CN(Cc1ccncc1)c1ccnc(Cl)c1 [ZINC223593565]

- Emax ([1]; HEK293, read-out: hMT1 % Emax): 99%
- EC50 [1, 9]: 1 nM
- Emax ([2]; HEK293, read-out: hMT2 % Emax): 83%
- EC50 [2, 10]: 2 nM
Structure (SMILES): COC(=O)c1ccc(CSc2nnc(C3CC3)[nH]2)s1 [ZINC159050207]

- hMT1 Schild slope [1]: 0.98 ± 0.03
- EC50 [1, 12]: 40.7 nM and 39.8 nM
- EC50 [1, 13]: 39.8 nM
- hMT2 Schild slope ([2]; cAMP): 1.3 ± 0.4
- EC50 [2, 14]: 2000 nM
- EC50 [6]: 63.1 nM
- Emax [6]: -56 ± 5%
- Kp at 30 min [3]: 3.03
- AUC [3]: 494 ng·h/mL
- Cmax [3]: 1950 ng/mL
- Vd [3]: 1.11 L/kg
- clearance [3]: 67.1 mL/min/kg
- half-life [3]: 16.2 min
Structure (SMILES): Clc1ccc(CNc2cccc(-c3nnc[nH]3)c2)c(Br)c1 [ZINC555417447]
- advance of the onset of activity [8]: approximately 1 hour

- Emax ([1]; HEK293, read-out: hMT1 % Emax): 88%
- EC50 [1, 9]: 2000 nM
- melatonin receptor type selectivity (grouping) ([1]; hMT1 versus hMT2, cAMP assays): MT1-selective
Structure (SMILES): COc1ccc(CN(C(=O)[C@H]2C[C@@H]2C)c2ccncc2)cc1 [ZINC151209032]
